STAT1 activator – STAT1 signaling activation. activation (% of control), % at 5.5 µM. actives 2.6% (n = 200,000). NIH 3T3 STAT1-luciferase reporter, IFN-gamma, luminescence; 100% = IFN-gamma alone, no compound;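 active means activation above the screen-wide mean activation plus 3 SD, cut at about 130% in these data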
KCC2 mod – KCC2 (human) Cl- transport modulation; KCC2 cells, thallium flux FluoZin-2 fluorescence; actives 2.2% (n = 190,000); B-score of Tl+ flux slope (higher = more flux/activation; lower = inhibition) at 10 µM;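 active means thallium flux slope and its plate-corrected score both differing from the plate sample mean at a set confidence after two filtering rounds, in either direction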;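 further: slope of fluorescence scaled to starting intensity during 10 to 20 s after thallium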
Target sequence (Q9H2X9 whole entry, looked up): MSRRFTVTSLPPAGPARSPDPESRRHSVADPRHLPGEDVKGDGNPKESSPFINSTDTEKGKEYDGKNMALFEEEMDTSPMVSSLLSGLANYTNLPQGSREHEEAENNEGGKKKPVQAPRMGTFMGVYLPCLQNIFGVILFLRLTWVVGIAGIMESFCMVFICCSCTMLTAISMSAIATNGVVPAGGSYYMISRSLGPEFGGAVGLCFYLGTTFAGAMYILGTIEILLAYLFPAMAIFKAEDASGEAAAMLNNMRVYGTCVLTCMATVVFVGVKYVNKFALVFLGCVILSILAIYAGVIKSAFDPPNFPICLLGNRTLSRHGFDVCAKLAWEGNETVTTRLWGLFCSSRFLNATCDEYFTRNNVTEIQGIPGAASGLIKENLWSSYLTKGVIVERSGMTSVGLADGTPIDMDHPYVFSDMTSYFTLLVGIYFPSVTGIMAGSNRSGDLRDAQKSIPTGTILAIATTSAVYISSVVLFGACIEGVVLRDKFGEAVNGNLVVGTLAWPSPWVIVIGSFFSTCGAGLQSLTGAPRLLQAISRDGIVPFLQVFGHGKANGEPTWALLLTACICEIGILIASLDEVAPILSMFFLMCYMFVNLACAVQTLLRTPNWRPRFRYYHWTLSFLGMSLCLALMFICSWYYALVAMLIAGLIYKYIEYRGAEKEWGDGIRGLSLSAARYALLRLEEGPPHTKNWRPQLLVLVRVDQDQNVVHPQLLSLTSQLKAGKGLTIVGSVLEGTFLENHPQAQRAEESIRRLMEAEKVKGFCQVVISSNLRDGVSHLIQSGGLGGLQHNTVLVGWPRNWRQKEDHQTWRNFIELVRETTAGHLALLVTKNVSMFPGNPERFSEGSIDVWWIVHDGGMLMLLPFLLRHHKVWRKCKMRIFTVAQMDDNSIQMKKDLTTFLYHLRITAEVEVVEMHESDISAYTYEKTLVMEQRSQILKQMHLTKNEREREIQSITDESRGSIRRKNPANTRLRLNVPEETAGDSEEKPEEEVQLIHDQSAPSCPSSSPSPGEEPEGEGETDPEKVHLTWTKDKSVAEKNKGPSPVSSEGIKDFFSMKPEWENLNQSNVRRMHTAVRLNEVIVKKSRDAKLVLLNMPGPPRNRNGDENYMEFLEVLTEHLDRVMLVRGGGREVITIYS
STAT1 inh – inhibitors of IFN-gamma induced STAT1 signaling | inhibition, % at 5.5 µM | AID 920 | NIH 3T3 STAT1-luciferase reporter, luminescence | actives 0.35% (n = 200,000);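 active means inhibition above a set limit, the mean inhibition across all tested compounds plus 3 SD, cut at about 34% in these data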
STAT3 inh – reduces IL-6 driven STAT3 reporter signal | actives 0.89% (n = 190,000) | AID 862 | U3A cells, IL-6 STAT3-luciferase reporter, luminescence; host cell line lacks STAT1 | inhibition, % at 5.5 µM;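 active means inhibition above the mean inhibition across all screened compounds plus 3 SD, cut at about 44% in these data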
STAT3 act – activators of IL-6 induced STAT3 signaling; U3A cells, IL-6 STAT3-luciferase reporter, luminescence; 100% = signal with IL-6 EC80 alone; activation (% of control), % at 5.6 µM; actives 0.91% (n = 190,000); AID 871;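 active means activation above the screen-wide mean of compound activation plus 3 SD, cut at about 130% in these data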
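Material: STAT1-lacking human U3A cells, STAT3 luciferase reporter | Benchmarks: IL-6-only wells as 100% reference | Probe or stimulus: IL-6 (33 ng/mL) | Timing: Compound 1 h, then IL-6 6 h at 37 °C | Detection: Luminescence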
HSV replic up – HSV replication enhancement; maximum fold increase; HSV replication augmentation in cells, fold increase; AID 1956; actives 0.005% (n = 220,000); in the data active means maximum fold increase above about 1.5; inconclusive means no clear call, values can overlap the other calls; tested in PC3 cells
Numbers stand for hits; . = inactive; ? = inconclusive; / = no result given. The list is not random: actives were taken first. Their share in the collection is about 5.5%.

SMILES | STAT1 activator | KCC2 mod | STAT1 inh | STAT3 inh | STAT3 act | HSV replic up
O=C(O)c1ccc(N/C(=N\S(=O)(=O)c2ccc(Cl)cc2)c2ccccc2)cc1 | / | . | / | / | / | .
Cc1ccc(-n2nc(C)c3c2OC(N)=C(C#N)C3c2ccco2)cc1 (stereo unspecified) | . | . | . | . | 140 | .
O=C(c1ccccc1)N1CN2CN(C(=O)c3ccccc3)CC([N+](=O)[O-])(C2)C1 | . | . | . | . | . | .
Cc1cccc(/N=C/c2nc(-c3ccccc3Br)oc2O)n1 | . | . | . | . | . | /
Cc1ccc(C(=O)Cn2ncsc2=N)cc1 | 130.4 | . | . | . | . | .
CC(=O)Cn1cnc2sc(-c3ccccc3)cc2c1=O | 145 | . | . | . | . | .
CCOc1cc(/C=N/Nc2cccc(C(=O)O)c2)ccc1OC(=O)c1ccccc1 | . | . | 77 | 55 | . | .
CCc1ccc(C(=O)Nc2cc3c(cc2Cl)OCCCO3)cc1 | 149.6 | . | . | . | . | .
Cn1c(CSCc2ccc(Cl)c(Cl)c2)n[nH]c1=S | . | . | . | . | . | .
O=S(=O)(c1ccc2c(c1)C(=NO)c1cc(S(=O)(=O)N3CCCCC3)ccc1-2)N1CCCCC1 | . | . | . | . | . | .
CCOc1ccc(/C=C/C(=O)c2cc(Br)ccc(=O)c2O)cc1 | . | 30.8 | . | . | . | .
CC1CCCC(C)N1C(=O)c1cc(-c2cccs2)on1 (stereo unspecified) | . | . | . | . | . | .
Cc1ccc(S(=O)(=O)CCc2ccccn2)cc1 | . | . | . | . | . | .
O=C(N/N=C1/CCCc2ccccc21)c1cc([N+](=O)[O-])cc([N+](=O)[O-])c1 | . | . | . | . | . | .
Cn1ncc(Cl)c1C(=O)Nc1nc2ccc(Cl)cc2s1 | 149.8 | . | . | . | . | .
Cc1ccn2cc(-c3ccc(NC(=O)c4ccco4)cc3)nc2c1 | 135 | . | . | . | . | .
O=C(O)C1CCN(c2nc(-c3ccccc3)nc3c2oc2ccccc23)CC1 | . | -2.85 | . | . | . | .
O=C1C2C3C=CC(C4CC34)C2C(=O)N1/N=C/c1cccs1 (stereo unspecified) | . | . | . | . | . | .
CSc1ccc(N/N=C(/C#N)S(=O)(=O)C(C)(C)C)cc1 | . | -4.62 | . | . | . | .
COCCn1c(SCC(=O)NCCc2ccc(OC)c(OC)c2)nc2c([nH]c3ccccc32)c1=O | . | . | . | . | 135 | .
COc1cccc(N2CCN(C(=O)c3ccc4nc(N5CCCCC5)sc4c3)CC2)c1 | 136.0 | . | . | . | . | .
O=C(Nc1cc2nn(-c3ccccc3)nc2cc1Cl)c1ccco1 | 133.4 | . | . | . | 144.7 | .
Cc1noc(C)c1COC(=O)CCCc1c[nH]c2ccccc12 | . | . | . | . | 133.7 | /
Cc1ccc2[nH]c(O)c(N=Nc3nc4ccccc4s3)c2c1 | / | 40 | / | / | / | .
O=c1cc(-c2ccccc2Cl)oc2c(NS(=O)(=O)c3cc(Cl)cc(Cl)c3O)ccc(O)c12 | . | 20.2 | . | . | . | .
SMILES | STAT1 activator | KCC2 mod | STAT1 inh | STAT3 inh | STAT3 act | HSV replic up
COc1cccc(Cn2cnc3c(NS(=O)(=O)c4ccc(Cl)cc4Cl)c(C)c(C)cc32)c1 | . | / | . | . | . | .
COc1ccc(CN2CC(C(=O)NCCC(C)C)CC2=O)cc1 (stereo unspecified) | . | . | . | . | . | .
CCOc1ccc(-c2nc(-c3cccnc3)no2)cc1 | 140 | . | . | . | . | .
CCC(C(=O)O)n1nc(-c2ccccc2)c2cc(Cl)ccc21 (stereo unspecified) | . | . | . | . | . | .
COc1ccc(-c2c(C#N)sc(C(N)=O)c2-c2ccc(OC)cc2)cc1 | / | . | / | / | / | .
COc1ccc(C(C)(C)C)cc1NC(=O)CNc1cccc2ccccc12 | . | . | . | . | 135.6 | .
Cc1cc(NCCCn2ccnc2)n2ncc(-c3ccc(Cl)cc3)c2n1 | 155.7 | . | . | . | 152.2 | .
Nc1ccc(Sc2cnn(-c3ccccc3)c(=O)c2Cl)cc1 | . | . | . | . | . | .
Cc1ccc(-c2nc(C#N)c(N3CCCCC3)o2)cc1 | . | . | . | . | . | .
CNc1nnc(-c2ccncc2)s1 | . | . | . | . | . | .
COC(=O)C(CC(=O)c1ccc(Br)cc1)n1ccnc1 (stereo unspecified) | . | . | . | . | . | /
COC(=O)c1ccc(/C=N/Nc2nc3ccccc3[nH]2)cc1 | 138 | . | . | . | . | .
O=C(NC(=S)Nc1cccc(Cl)c1N1CCCC1)c1ccc(-c2cccc([N+](=O)[O-])c2)o1 | . | 2.97 | . | . | . | .
C/C(=N\Nc1nc2ccccc2[nH]1)c1ccc2c(c1)OCO2 | . | . | . | . | . | .
Cc1csc(SCCn2c(N3CCN(c4ccccc4)CC3)nc3c2c(=O)[nH]c(=O)n3C)n1 | . | . | . | . | . | .
Cc1ccn2cc(-c3ccc(NS(=O)(=O)c4ccccc4)cc3)nc2c1 | 130 | . | . | . | . | .
Cc1nc(C)c(C(=O)N/N=C/c2ccco2)s1 | . | . | . | . | . | .
Cc1cc(C)cc(NC(=O)Cc2ccc(-n3cccc3)cc2)c1 | . | . | . | . | . | .
O=[N+]([O-])CC(=Nc1ccc(Cl)cc1)N/N=C\c1oc(O)c2ccccc12 | . | . | . | . | 135.6 | /
COc1ccc(C2C(C(=O)c3cccs3)=C(O)C(=O)N2c2cccc(C)n2)cc1 (stereo unspecified) | / | . | / | / | / | .
Cc1ccc2sc(-c3ccc(NC(=O)c4cc(-n5cnnc5)ccc4Cl)cc3)nc2c1 | 149 | / | . | . | . | .
O=C(C1CCC1)N1CCc2cc(S(=O)(=O)NCCN3CCN(c4ccccc4F)CC3)ccc21 | . | / | . | . | . | /
CC(C)c1cc(NC(=O)CSc2nnc(-c3ccccc3F)n2C)on1 | . | . | . | . | . | .
O=C(NC(=S)N1CCN(c2nc(-c3ccccc3)cs2)CC1)c1cncc(Br)c1 | . | 70.2 | . | . | . | .
N/C(=N\OC(=O)c1cccc2ccccc12)c1cccc([N+](=O)[O-])c1 | . | . | . | . | . | .
SMILES | STAT1 activator | KCC2 mod | STAT1 inh | STAT3 inh | STAT3 act | HSV replic up
CN(C)c1ccc(/C=N/N=C2/NC(=O)/C(=C/c3ccc([N+](=O)[O-])cc3)S2)cc1 | . | . | 35 | . | . | /
N#C/C(N)=C(/C#N)N=Cc1cccc(Cl)c1 | / | . | / | / | / | .
O=C(O)c1cccc(NC(=O)C2CCCO2)c1 (stereo unspecified) | . | . | . | . | . | .
OC(CN1CCN(c2cccc(C(F)(F)F)c2)CC1)c1c[nH]c2ccccc12 (stereo unspecified) | . | / | . | . | 134.9 | .
C=CCc1cccc2cc(C(=O)Nc3cccc(C(=O)O)c3)c(=O)oc12 | / | . | / | / | / | .
O=C(/C=C/c1ccc(Cl)cc1Cl)N1CCc2ccccc21 | 141.0 | . | . | . | . | .
CCN1CCN(c2ccc(NC(=O)c3cccc(F)c3)cc2Cl)CC1 | 135.7 | . | . | . | . | .
CCOc1ccc(-c2cn(-c3cccc(SC)c3)c(=O)[nH]2)cc1 | . | . | . | . | . | .
CCN(CC)c1ccc(/C=N/Nc2nc3ccccc3[nH]2)cc1 | 172 | . | . | . | . | .
O=C(NCC1CCCO1)C(c1ccc(F)cc1)N(CCCN1CCOCC1)C(=O)c1ccc(-c2ccccc2)[nH]1 (stereo unspecified) | . | . | . | . | . | .
CCOc1ccc(-c2cn3ccccc3n2)cc1 | . | . | 53.4 | 89.0 | . | .
